Laboratory results as given in ChEMBL document CHEMBL4715738, “In Vitro Antibacterial Activity of Curcumin-Polymyxin B Combinations against Multidrug-Resistant Bacteria Associated with Traumatic Wound Infections” (J Nat Prod, 2016).
≈ marks a conversion by molar mass, not a printed value.

Columns and labels:
Streptococcus pyogenes [1] = test: Antibacterial activity against Streptococcus pyogenes SPY1 assessed as reduction in bacterial growth incubated for 24 hrs; type: functional
Enterococcus faecium [2] = test: Antibacterial activity against vancomycin-resistant Enterococcus faecium OEF65 assessed as reduction in bacterial growth incubated for 24 hrs; type: functional
Pseudomonas aeruginosa [3] = test: Antibacterial activity against Pseudomonas aeruginosa PA14 assessed as reduction in bacterial growth incubated for 24 hrs; type: functional
Enterococcus faecium [4] = test: Antibacterial activity against vancomycin-resistant Enterococcus faecium OEF42 assessed as reduction in bacterial growth incubated for 24 hrs; type: functional
Streptococcus pyogenes [5] = test: Antibacterial activity against Streptococcus pyogenes SPY2 assessed as reduction in bacterial growth incubated for 24 hrs; type: functional
Escherichia coli [6] = test: Antibacterial activity against Escherichia coli EC2 harboring CTX-M-15 assessed as reduction in bacterial growth incubated for 24 hrs; type: functional
Acinetobacter baumannii [7] = test: Antibacterial activity against Acinetobacter baumannii AB12 harboring OXA-23 assessed as reduction in bacterial growth incubated for 24 hrs; type: functional
Escherichia coli [8] = test: Antibacterial activity against Escherichia coli EC204 harboring NDM-1 assessed as reduction in bacterial growth incubated for 24 hrs; type: functional
Acinetobacter baumannii [9] = test: Antibacterial activity against Acinetobacter baumannii AB14 harboring OXA-23 clone 1 assessed as reduction in bacterial growth incubated for 24 hrs; type: functional
Pseudomonas aeruginosa [10] = test: Antibacterial activity against Pseudomonas aeruginosa PAO1 assessed as reduction in bacterial growth incubated for 24 hrs; type: functional
Escherichia coli [11] = test: Antibacterial activity against Escherichia coli NCTC 12241 assessed as reduction in bacterial growth incubated for 24 hrs; type: functional
Acinetobacter baumannii [12] = test: Antibacterial activity against Acinetobacter baumannii NCTC 19606 assessed as reduction in bacterial growth incubated for 24 hrs; type: functional
Pseudomonas aeruginosa [13] = test: Antibacterial activity against Pseudomonas aeruginosa ATCC 27853 assessed as log reduction in colony forming units at MIC measured after 6 hrs by time kill assay; type: functional
Outline: (§1)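 Time-kill in Mueller-Hinton 2 broth. Inoculum was a 1/1000 dilution of a 16 h overnight culture, about 10^6 CFU/mL, 10 mL per tube. Arms were each agent alone at ×1 MIC, or the combination at ×1 MIC plus ×0.5 MIC partner. Incubated at 37 °C with continuous agitation for 24 h. Samples taken at 0, 2, 4, 6 and 24 h, serially diluted and plated on IsoSensitest agar for CFU counts.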

Pseudomonas aeruginosa [14] = test: Antibacterial activity against Pseudomonas aeruginosa ATCC 27853 assessed as reduction in bacterial growth incubated for 24 hrs; type: functional
Streptococcus pyogenes [15] = test: Antibacterial activity against Streptococcus pyogenes SPY3 assessed as reduction in bacterial growth incubated for 24 hrs; type: functional
[16] = system: Stenotrophomonas maltophilia; test: Antibacterial activity against Stenotrophomonas maltophilia SMB07 assessed as reduction in bacterial growth incubated for 24 hrs; type: functional
Enterococcus faecalis [17] = test: Antibacterial activity against […] Enterococcus faecalis ATCC 29212 assessed as reduction in bacterial growth incubated for 24 hrs in presence of curcumin; type: functional
Streptococcus pyogenes [18] = test: Antibacterial activity against Streptococcus pyogenes SPY1 assessed as reduction in bacterial growth incubated for 24 hrs in presence of curcumin; type: functional
[19] = system: Stenotrophomonas maltophilia; test: Antibacterial activity against Stenotrophomonas maltophilia NCTC 10258 assessed as reduction in bacterial growth incubated for 24 hrs; type: functional
Staphylococcus aureus [20] = test: Antibacterial activity against vancomycin-intermediate resistant Staphylococcus aureus Mu50 assessed as reduction in bacterial growth incubated for 24 hrs; type: functional
Staphylococcus aureus [21] = test: Antibacterial activity against methicillin-resistant Staphylococcus aureus NCTC 12493 assessed as reduction in bacterial growth incubated for 24 hrs; type: functional
[22] = system: Stenotrophomonas maltophilia; test: Antibacterial activity against Stenotrophomonas maltophilia SMS01 assessed as reduction in bacterial growth incubated for 24 hrs; type: functional
Pseudomonas aeruginosa [23] = test: Antibacterial activity against Pseudomonas aeruginosa PA30 harboring VIM-2 assessed as reduction in bacterial growth incubated for 24 hrs; type: functional
Acinetobacter baumannii [24] = test: Antibacterial activity against Acinetobacter baumannii NCTC 19606 assessed as log reduction in colony forming units at MIC measured after 6 hrs by time kill assay; type: functional; outline: as §1
Staphylococcus aureus [25] = test: Antibacterial activity against Staphylococcus aureus ATCC 25923 assessed as reduction in bacterial growth incubated for 24 hrs; type: functional
Acinetobacter baumannii [26] = test: Antibacterial activity against Acinetobacter baumannii AB16 harboring OXA-23 clone 2 assessed as reduction in bacterial growth incubated for 24 hrs; type: functional
Enterococcus faecium [27] = test: Synergistic antibacterial activity against vancomycin-resistant Enterococcus faecium OEF65 assessed as fractional inhibitory concentration index measured after 24 hrs in presence of curcumin by checkerboard assay; type: functional
Outline: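 FICI was derived from checkerboard MICs. Synergy was defined as FICI ≤ 0.5 and additive as FICI > 0.5−4.0. Where an MIC was not reached, the dilution above the maximum dose was used in the FICI calculation. Experiments were run in triplicate and reported as means.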

Enterococcus faecalis [28] = test: Antibacterial activity against Enterococcus faecalis ATCC 29212 assessed as reduction in bacterial growth incubated for 24 hrs; settings: ATCC 29212, 24 h
[29] = system: Stenotrophomonas maltophilia; test: Antibacterial activity against Stenotrophomonas maltophilia NCTC 10258 assessed as reduction in bacterial growth incubated for 24 hrs in presence of curcumin; type: functional
HaCaT = test: Cytotoxicity against human HaCaT cells at 174 uM measured after 4 hrs by CyTox 96 nonradioactive assay relative to control; type: cell-based
Streptococcus pyogenes [30] = test: Potentiation of polymyxin B-induced antibacterial activity against Streptococcus pyogenes SPY2 assessed as fold reduction in polymyxin B MIC measured after 24 hrs […] checkerboard assay; type: functional
Outline: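 Polymyxin B MIC measured alone and in combination with curcumin; fold reduction derived from the two MICs. Experiments run in triplicate and reported as mean values.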

[31] = system: Stenotrophomonas maltophilia; test: Potentiation of polymyxin B-induced antibacterial activity against Stenotrophomonas maltophilia SMS01 assessed as fold reduction in polymyxin B MIC measured after 24 hrs in presence of polymyxin B by checkerboard assay; type: functional
Staphylococcus aureus [32] = test: Bactericidal activity against methicillin-resistant Staphylococcus aureus NCTC 12493 assessed as log reduction in colony forming units at 0.5 fold MIC measured after 24 hrs in presence of polymyxin B at MIC by time kill assay; type: functional
Outline: (§2)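 Time-kill in 10 mL Mueller-Hinton 2 broth, 37 °C with continuous agitation, 24 h. Inoculum was a 1/1000 dilution of a 16 h overnight culture, about 10^6 CFU/mL. Single agents at 1× MIC; combination at 1× MIC polymyxin B plus 0.5× MIC curcumin. Samples at 0, 2, 4, 6 and 24 h were serially diluted and plated on IsoSensitest agar for CFU/mL.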

Pseudomonas aeruginosa [33] = test: Bactericidal activity against Pseudomonas aeruginosa ATCC 27853 assessed as bacterial cell death at 0.5 fold MIC measured after 4 to 6 hrs in presence of polymyxin B at MIC by time kill assay relative to control; type: functional; settings: time 4-6 hrs; outline: as §2
Streptococcus pyogenes [34] = test: Antibacterial activity against Streptococcus pyogenes SPY1 assessed as reduction in bacterial growth incubated for 24 hrs in presence of polymyxin B; type: functional
Escherichia coli [35] = test: Potentiation of polymyxin B-induced antibacterial activity against Escherichia coli EC204 harboring NDM-1 assessed as fold reduction in polymyxin B MIC measured after 24 hrs in presence of polymyxin B by checkerboard assay; type: functional
[36] = system: Stenotrophomonas maltophilia; test: Potentiation of polymyxin B-induced antibacterial activity against Stenotrophomonas maltophilia SMB07 assessed as fold reduction in polymyxin B MIC measured after 24 hrs in presence of polymyxin B by checkerboard assay; type: functional

Row | SMILES | MIC (Streptococcus pyogenes [1]) | MIC (Enterococcus faecium [2]) | MIC (Pseudomonas aeruginosa [3]) | MIC (Enterococcus faecium [4]) | MIC (Streptococcus pyogenes [5]) | MIC (Escherichia coli [6]) | MIC (Acinetobacter baumannii [7]) | MIC (Escherichia coli [8]) | MIC (Acinetobacter baumannii [9]) | MIC (Pseudomonas aeruginosa [10]) | MIC (Escherichia coli [11]) | MIC (Acinetobacter baumannii [12]) | MIC (Pseudomonas aeruginosa [14]) | MIC (Streptococcus pyogenes [15]) | MIC [16] | MIC [19] | MIC (Staphylococcus aureus [20]) | MIC (Staphylococcus aureus [21]) | MIC [22] | MIC (Pseudomonas aeruginosa [23]) | further results
1 | CC[C@H](C)CCCCC(=O)N[C@@H](CCN)C(=O)N[C@H](C(=O)N[C@@H](CCN)C(=O)N[C@H]1CCNC(=O)[C@H]([C@@H](C)O)NC(=O)[C@H](CCN)NC(=O)[C@H](CCN)NC(=O)[C@H](CC(C)C)NC(=O)[C@@H](Cc2ccccc2)NC(=O)[C@H](CCN)NC1=O)[C@@H](C)O.O=S(=O)(O)O | 6.1 µM | 49 µM | 0.78 µM | 98 µM | 12.3 µM | 0.096 µM | 0.19 µM | 0.096 µM | 0.096 µM | 0.78 µM | 0.048 µM | 0.19 µM | 0.39 µM | 3.1 µM | 1.5 µM | 1.5 µM | 98 µM | 98 µM | 6.1 µM | 0.39 µM | Activity (Pseudomonas aeruginosa [13]): 2 log10CFU/ml; MIC (Enterococcus faecalis [17]): 0.096 µM; MIC (Streptococcus pyogenes [18]): 0.19 µM; Activity (Acinetobacter baumannii [24]): 2 log10CFU/ml; MIC (Staphylococcus aureus [25]): 98 µM; MIC (Acinetobacter baumannii [26]): 0.19 µM; fractional inhibitory concentration index (FICI) (Enterococcus faecium [27]): 0.281; MIC (Enterococcus faecalis [28]): 98 µM; MIC [29]: 0.008 µM
2 | COc1cc(/C=C/C(=O)CC(=O)/C=C/c2ccc(O)c(OC)c2)ccc1O [CURCUMIN] | 350 µM (≈ 129 µg/mL) | 174 µM (≈ 64.1 µg/mL) | 1390 µM (≈ 512 µg/mL) | 350 µM (≈ 129 µg/mL) | 174 µM (≈ 64.1 µg/mL) | 2780 µM (≈ 1020 µg/mL) | 2780 µM (≈ 1020 µg/mL) | 2780 µM (≈ 1020 µg/mL) | 1390 µM (≈ 512 µg/mL) | 1390 µM (≈ 512 µg/mL) | 2780 µM (≈ 1020 µg/mL) | 2780 µM (≈ 1020 µg/mL) | 1390 µM (≈ 512 µg/mL) | 174 µM (≈ 64.1 µg/mL) | 2780 µM (≈ 1020 µg/mL) | 2780 µM (≈ 1020 µg/mL) | 2780 µM (≈ 1020 µg/mL) | 2780 µM (≈ 1020 µg/mL) | 2780 µM (≈ 1020 µg/mL) | 2780 µM (≈ 1020 µg/mL) | Activity (HaCaT): 34%; fold change (FC) (Streptococcus pyogenes [30]): 3; fold change (FC) [31]: 3; Activity (Staphylococcus aureus [32]): >3 log10CFU/ml; Activity (Pseudomonas aeruginosa [33]): 100%; MIC (Streptococcus pyogenes [34]): 43 µM; fold change (FC) (Escherichia coli [35]): 3; MIC (Staphylococcus aureus [25]): 2780 µM (≈ 1020 µg/mL); MIC (Acinetobacter baumannii [26]): 2780 µM (≈ 1020 µg/mL); MIC (Enterococcus faecalis [28]): 350 µM (≈ 129 µg/mL); fold change (FC) [36]: 3
